From PMC4635625 (Neuropharmacology, 2015)
Where a name gives a salt, the structure may show the parent alone. Read-outs that look alike come from different tables or passages of the source.

Experiments:
[1] = target: α6L9′Sβ2L9′SLFM/AAQA (α6β2‡) nAChR (Rattus norvegicus, UniProt P12390+P43143, L273S/L280S/L348M/R364A/R365A/R367A); assay: cell-based; type: cell-based
[2] = target: α6β2‡ nAChR, TrpB (α6:W149) = 5-CNTrp (Rattus norvegicus, UniProt P12390+P43143, L273S/L280S/L348M/R364A/R365A/R367A/W179X); assay: TEVC dose-response, nonsense suppression, CNTrp at TrpB; type: cell-based; details: 10:1 α6β2‡
[3] = target: α6β2‡ nAChR, TrpB (α6:W149) = 5,6,7-F3Trp (Rattus norvegicus, UniProt P12390+P43143, L273S/L280S/L348M/R364A/R365A/R367A/W179X); assay: TEVC dose-response, nonsense suppression, F3Trp at TrpB; type: cell-based
[4] = target: α6β2‡ nAChR, TrpB (α6:W149) = Trp (Rattus norvegicus, UniProt P12390+P43143, L273S/L280S/L348M/R364A/R365A/R367A); assay: TEVC dose-response, nonsense suppression series, Trp at TrpB; type: cell-based
[5] = target: α6β2‡ nAChR, TrpB (α6:W149) = 6-F1Trp (Rattus norvegicus, UniProt P12390+P43143, L273S/L280S/L348M/R364A/R365A/R367A/W179X); assay: TEVC dose-response, nonsense suppression, 6-F1Trp at TrpB; type: cell-based; details: TrpB = 6-F1Trp; 10:1 α6β2‡
[6] = target: α6β2‡ nAChR, TrpB (α6:W149) = 5,7-F2Trp (Rattus norvegicus, UniProt P12390+P43143, L273S/L280S/L348M/R364A/R365A/R367A/W179X); assay: TEVC dose-response, nonsense suppression, F2Trp at TrpB; type: cell-based
α4β2 nAChR = details: ref Dougherty and Van Arnam, 2014; cited from earlier work
[7] = target: TrpB (α6:W149) in α6β2‡ nAChR (Rattus norvegicus, UniProt P12390+P43143, L273S/L280S/L348M/R364A/R365A/R367A); assay: Fluorination plot; type: cell-based; details: for cation-π interaction with the indole side chain of TrpB: fluorination plot at TrpB in α6β2‡
Summary of the method: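 Rat α6β2‡ with UAG at TrpB, 10:1 α6:β2 mRNA, coinjected with photodeprotected fluoro-Trp–tRNA (25 ng mRNA per cell) into stage V–VI Xenopus oocytes; 24–48 h at 18 °C in ND96 pH 7.5. TEVC at −60 mV, 15 s agonist pulses in Ca2+-free ND96. EC50 from Hill fits of normalized averaged data. Log fold-shift in EC50 plotted against calculated cation–fluoro-Trp binding energy.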

muscle-type nAChR = details: ref Beene et al., 2002; cited from earlier work
[8] = target: α6β2‡ nAChR, TrpB (α6:W149) = 5-Me-Trp (Rattus norvegicus, UniProt P12390+P43143, L273S/L280S/L348M/R364A/R365A/R367A/W179X); assay: TEVC dose-response, nonsense suppression, MeTrp at TrpB; type: cell-based
[9] = target: α6β2‡ nAChR, TrpB (α6:W149) = 5-Br-Trp (Rattus norvegicus, UniProt P12390+P43143, L273S/L280S/L348M/R364A/R365A/R367A/W179X); assay: TEVC dose-response, nonsense suppression, BrTrp at TrpB; type: cell-based
[10] = target: α6β2‡ nAChR, TrpB (α6:W149) = 4-F1Trp (Rattus norvegicus, UniProt P12390+P43143, L273S/L280S/L348M/R364A/R365A/R367A/W179X); assay: TEVC dose-response, nonsense suppression, 4-F1Trp at TrpB; type: cell-based; details: TrpB = 4-F1Trp; 10:1 α6β2‡
[11] = target: α6β2‡ nAChR, TrpB (α6:W149) = 5-F1Trp (Rattus norvegicus, UniProt P12390+P43143, L273S/L280S/L348M/R364A/R365A/R367A/W179X); assay: TEVC dose-response, nonsense suppression, 5-F1Trp at TrpB; type: cell-based
α6β2‡ nAChR = α6β2‡ nAChR (Rattus norvegicus, UniProt P12390+P43143, L273S/L280S/L348M/R364A/R365A/R367A); type: cell-based
[12] = agonist panel, α6-biased population, Hill coefficient
[13] = agonist panel, α6-biased population, range of maximum currents
[14] = agonist panel, α6-biased population, holding potential −60 mV
[15] = Table 4, fold-shift in EC50 relative to Trp

Chain of α6β2‡ nAChR, TrpB (α6:W149) = Trp (P43143 31-493 L280S): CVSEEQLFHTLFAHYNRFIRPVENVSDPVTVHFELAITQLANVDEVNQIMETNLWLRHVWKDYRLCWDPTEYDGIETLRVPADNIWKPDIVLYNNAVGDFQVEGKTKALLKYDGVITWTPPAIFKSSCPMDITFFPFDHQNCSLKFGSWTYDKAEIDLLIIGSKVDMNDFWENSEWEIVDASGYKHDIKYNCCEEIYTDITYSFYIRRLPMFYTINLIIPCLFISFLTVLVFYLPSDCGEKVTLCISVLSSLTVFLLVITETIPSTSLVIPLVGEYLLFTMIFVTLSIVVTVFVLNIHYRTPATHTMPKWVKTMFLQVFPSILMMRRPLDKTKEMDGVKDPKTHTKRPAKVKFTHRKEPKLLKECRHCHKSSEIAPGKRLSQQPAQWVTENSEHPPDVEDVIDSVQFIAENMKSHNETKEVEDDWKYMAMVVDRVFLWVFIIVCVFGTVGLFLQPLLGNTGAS
Chain of α6β2‡ nAChR, TrpB (α6:W149) = Trp (P12390 25-500 L273S/L348M/R364A/R365A/R367A): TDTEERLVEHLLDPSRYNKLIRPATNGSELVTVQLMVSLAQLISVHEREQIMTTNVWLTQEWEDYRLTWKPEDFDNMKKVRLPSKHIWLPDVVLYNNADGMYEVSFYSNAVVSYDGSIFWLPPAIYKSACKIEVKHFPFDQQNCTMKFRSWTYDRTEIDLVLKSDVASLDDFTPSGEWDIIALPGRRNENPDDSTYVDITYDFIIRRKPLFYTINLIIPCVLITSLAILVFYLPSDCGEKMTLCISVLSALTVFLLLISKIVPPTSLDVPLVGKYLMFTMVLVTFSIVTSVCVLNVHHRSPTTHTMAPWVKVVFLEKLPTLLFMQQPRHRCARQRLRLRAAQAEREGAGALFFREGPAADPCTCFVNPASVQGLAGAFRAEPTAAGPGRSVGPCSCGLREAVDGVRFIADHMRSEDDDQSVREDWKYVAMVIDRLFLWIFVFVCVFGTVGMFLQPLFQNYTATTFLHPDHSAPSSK
Chain of TrpB (α6:W149) in α6β2‡ nAChR (P43143 31-493 L280S): as the sequence (P43143 31-493 L280S) above
Chain of TrpB (α6:W149) in α6β2‡ nAChR (P12390 25-500 L273S/L348M/R364A/R365A/R367A): as the sequence (P12390 25-500 L273S/L348M/R364A/R365A/R367A) above
Chain of α6β2‡ nAChR (P43143 31-493 L280S): as the sequence (P43143 31-493 L280S) above
Chain of α6β2‡ nAChR (P12390 25-500 L273S/L348M/R364A/R365A/R367A): as the sequence (P12390 25-500 L273S/L348M/R364A/R365A/R367A) above
Chain of α6L9′Sβ2L9′SLFM/AAQA (α6β2‡) nAChR (P43143 31-493 L280S): as the sequence (P43143 31-493 L280S) above
Chain of α6L9′Sβ2L9′SLFM/AAQA (α6β2‡) nAChR (P12390 25-500 L273S/L348M/R364A/R365A/R367A): as the sequence (P12390 25-500 L273S/L348M/R364A/R365A/R367A) above

## Clc1ccc(C2CC3CCC2N3)cn1 (racemic) [Epi, (±)-epibatidine]
[1]; [12]
  nH: 1.9 ± 0.2
[1]; [13]
  Imax: 0.47–2.81 µA

## CC(=O)OCC[N+](C)(C)C [ACh, Acetylcholine chloride]
[2]
  Imax: 0.31–13.3 uA
[3]; 10:1 α6β2‡
  Imax: 0.09–1.94 uA
  nH: 1.04 ± 0.03
[4]; 10:1 α6β2‡
  Imax: 0.28–14.9 uA
  nH: 1.36 ± 0.03
[5]
  Imax: 0.18–4.28 uA
  nH: 1.30 ± 0.04
[6]; 10:1 α6β2‡
  Imax: 0.76–9.33 uA
  nH: 1.43 ± 0.02
α4β2 nAChR
  cation-π interaction to TrpB: strong cation-π interaction
[7]; 10:1 α6β2‡, trend excludes 5-CNTrp and 4-F1Trp
  slope of linear trend of fluorination plot: −0.10
[7]
  cation-π interaction with the indole side chain of TrpB: strong cation-π interaction
[1]; [12]
  nH: 1.36 ± 0.03
[1]; [13]
  Imax: 0.28–14.9 µA
[1]; α6:β2 mRNA ratio 1:1, Hill coefficient
  nH: 1.15 ± 0.06
[1]; α6:β2 mRNA ratio 1:1, range of maximum currents
  Imax: 4.42–14.2
[1]; α6:β2 mRNA ratio 1:2, Hill coefficient
  nH: 1.23 ± 0.05
[1]; α6:β2 mRNA ratio 1:2, range of maximum currents
  Imax: 3.06–31.7
[1]; α6:β2 mRNA ratio 1:5, Hill coefficient
  nH: 0.95 ± 0.04
[1]; α6:β2 mRNA ratio 1:5, range of maximum currents
  Imax: 0.70–8.21
[1]; α6:β2 mRNA ratio 1:10, Hill coefficient
  nH: 0.83 ± 0.02
[1]; α6:β2 mRNA ratio 1:10, range of maximum currents
  Imax: 1.01–4.67
[1]; α6:β2 mRNA ratio 1:20, Hill coefficient
  nH: 0.86 ± 0.03
[1]; α6:β2 mRNA ratio 1:20, range of maximum currents
  Imax: 1.01–10.9
[1]; α6:β2 mRNA ratio 2:1, Hill coefficient
  nH: 1.14 ± 0.03
[1]; α6:β2 mRNA ratio 2:1, range of maximum currents
  Imax: 0.94–79.5
[1]; α6:β2 mRNA ratio 5:1, Hill coefficient
  nH: 1.17 ± 0.04
[1]; α6:β2 mRNA ratio 5:1, range of maximum currents
  Imax: 0.70–79.9
[1]; α6:β2 mRNA ratio 10:1, Hill coefficient
  nH: 1.17 ± 0.04
[1]; α6:β2 mRNA ratio 10:1, range of maximum currents
  Imax: 4.85–70.7
[1]; α6:β2 mRNA ratio 20:1, Hill coefficient
  nH: 1.64 ± 0.05
[1]; α6:β2 mRNA ratio 20:1, range of maximum currents
  Imax: 0.25–1.44
[1]; α6:β2 mRNA ratio 50:1, Hill coefficient
  nH: 1.17 ± 0.03
[1]; α6:β2 mRNA ratio 50:1, range of maximum currents
  Imax: 8.25–57.3
[1]; α6L9′Sβ2L9′SLFM/AAQA in oocytes
  currents in response to acetylcholine: greater than 1 µA
muscle-type nAChR
  cation-π interaction: does
[8]; 10:1 α6β2‡
  Imax: 0.19–19.4 uA
  nH: 1.18 ± 0.02
[9]; 10:1 α6β2‡
  Imax: 0.22–15.1 uA
  nH: 1.32 ± 0.04
[10]
  Imax: 0.71–6.92 uA
[11]; TrpB = 5-F1Trp, 10:1 α6β2‡
  nH: 1.37 ± 0.03

## C[N+](C)(C)CCOC(N)=O.[Cl-] [CCh, carbamylcholine chloride]
[1]; [14]
  EC50: 1360 ± 50 nM
[1]; [12]
  nH: 1.12 ± 0.04
[1]; [13]
  Imax: 3.63–52.5 µA

## C[N+](C)(C)CCO [Ch, choline chloride]
[1]
  Imax: 2.08–15.4 µA
  nH: 1.32 ± 0.05
[1]; EC50
  EC50: 159000 ± 7000 nM
α6β2‡ nAChR
  Eff: 0.33 ± 0.02

## O=c1cccc2n1C[C@@H]1CNC[C@H]2C1 [Cyt, cytisine]
[1]
  Imax: 0.57–31.9 µA
  nH: 1.31 ± 0.05
  potency (EC50) relative to ACh: slightly more potent
[1]; EC50
  EC50: 27 ± 1 nM
α6β2‡ nAChR
  Eff: 0.28 ± 0.01

## CN1CCC[C@H]1c1cccnc1 [Nic, (−)-nicotine tartrate]
[3]; Table 4
  Imax: 0.05–1.05 µA
  nH: 1.28 ± 0.03
[4]; Table 4
  Imax: 0.09–5.8 µA
  nH: 1.43 ± 0.06
[6]; Table 4
  Imax: 0.32–2.13 µA
  nH: 1.30 ± 0.06
α4β2 nAChR
  cation-π interaction to TrpB: strong cation-π interaction
[7]
  cation-π interaction with the indole side chain of TrpB: do not make cation-π interactions
[1]
  Imax: 9.48–54.4 µA
  nH: 1.38 ± 0.05
[8]; Table 4
  Imax: 0.31–3.95 µA
  nH: 1.36 ± 0.05
[9]; Table 4
  Imax: 0.08–5.65 µA
  nH: 1.42 ± 0.04
α6β2‡ nAChR
  Eff: 0.49 ± 0.03
[11]; Table 4, TrpB = F1Trp
  Imax: 0.07–2.06 µA
  nH: 1.39 ± 0.06

## C1=C(/c2cncnc2)CCCNCC/1 [TC299]
[3]; Table 4
  EC50: 630 ± 30 nM
  Imax: 0.05–0.28 µA
  nH: 0.90 ± 0.03
[3]; [15]
  Fold: 6.77
[4]; Table 4
  EC50: 93 ± 4 nM
  Imax: 0.33–3.78 µA
  nH: 1.09 ± 0.04
[4]; [15]
  Fold: 1
[6]; Table 4
  EC50: 138 ± 6 nM
  Imax: 0.06–1.87 µA
  nH: 0.98 ± 0.04
[6]; [15]
  Fold: 1.48
[1]; [14]
  EC50: 71 ± 3 nM
[1]; [12]
  nH: 0.99 ± 0.04
[1]; [13]
  Imax: 1.73–21.9 µA
[8]; Table 4
  EC50: 73 ± 4 nM
  Imax: 0.15–2.35 µA
  nH: 0.92 ± 0.03
[8]; [15]
  Fold: 0.78
[9]; Table 4
  EC50: 250 ± 8 nM
  Imax: 0.1–7.71 µA
  nH: 1.01 ± 0.03
[9]; [15]
  Fold: 2.69
[11]; Table 4, TrpB = F1Trp
  EC50: 220 ± 10 nM
  Imax: 0.27–3.49 µA
  nH: 1.01 ± 0.04
[11]; Table 4, fold-shift in EC50 relative to Trp, TrpB = F1Trp
  Fold: 2.37

## c1cnc2cc3c(cc2n1)[C@@H]1CNC[C@H]3C1 [Var, varenicline]
[1]; EC50, agonist panel, α6-biased population, holding potential −60 mV
  EC50: 31 ± 3 nM
[1]; agonist panel at α6β2‡, in words
  potency (EC50) relative to ACh: slightly more potent
[1]; [12]
  nH: 1.08 ± 0.08
[1]; [13]
  Imax: 0.51–12.1 µA
